Biological target: T1, Hormone-sensitive lipase (Rattus norvegicus, UniProt P15304)
T1 sequence (P15304 whole entry): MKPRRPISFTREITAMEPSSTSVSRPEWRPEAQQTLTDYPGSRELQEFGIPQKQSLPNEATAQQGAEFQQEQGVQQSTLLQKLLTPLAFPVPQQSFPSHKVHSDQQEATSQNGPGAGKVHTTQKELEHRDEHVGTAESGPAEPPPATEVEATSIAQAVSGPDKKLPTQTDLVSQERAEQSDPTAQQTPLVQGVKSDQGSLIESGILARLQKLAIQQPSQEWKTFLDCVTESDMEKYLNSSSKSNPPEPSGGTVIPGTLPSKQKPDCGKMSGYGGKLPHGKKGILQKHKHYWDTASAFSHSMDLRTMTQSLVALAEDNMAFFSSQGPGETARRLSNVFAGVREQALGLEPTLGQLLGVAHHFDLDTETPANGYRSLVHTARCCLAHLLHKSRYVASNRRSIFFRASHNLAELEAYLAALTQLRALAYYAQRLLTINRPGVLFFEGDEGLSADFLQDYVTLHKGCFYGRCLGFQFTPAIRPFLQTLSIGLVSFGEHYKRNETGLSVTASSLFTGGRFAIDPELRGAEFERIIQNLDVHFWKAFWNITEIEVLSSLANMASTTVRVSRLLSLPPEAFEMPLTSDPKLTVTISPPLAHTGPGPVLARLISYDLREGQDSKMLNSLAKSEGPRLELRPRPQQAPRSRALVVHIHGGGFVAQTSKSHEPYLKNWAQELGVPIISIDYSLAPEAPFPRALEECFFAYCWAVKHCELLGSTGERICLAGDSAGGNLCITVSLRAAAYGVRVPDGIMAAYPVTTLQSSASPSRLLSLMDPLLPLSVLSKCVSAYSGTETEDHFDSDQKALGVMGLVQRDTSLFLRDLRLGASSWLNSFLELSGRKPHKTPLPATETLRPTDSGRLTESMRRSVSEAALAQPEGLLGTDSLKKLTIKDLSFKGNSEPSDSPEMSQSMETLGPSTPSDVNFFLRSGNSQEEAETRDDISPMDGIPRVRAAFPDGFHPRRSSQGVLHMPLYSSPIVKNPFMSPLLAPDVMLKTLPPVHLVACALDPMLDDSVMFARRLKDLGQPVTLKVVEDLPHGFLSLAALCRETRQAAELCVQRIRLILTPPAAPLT
Assay: Inhibition of rat hormone sensitive lipase assessed as oleic acid release from [3H]triolein by scintillation counting
How it was run: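 His-tagged rat HSL expressed in baculovirus-infected Sf9 cells, Ni-NTA purified. Enzyme (20–100 nM) preincubated 30 min on ice with inhibitor-containing PC/PI liposomes, no triolein. Substrate: liposomes of 200 μM PC/PI (3:1 w/w) with 500 μM triolein plus 3H-triolein. Buffer: 25 mM Tris, 150 mM NaCl, 0.2 mM EDTA, 1 mM β-mercaptoethanol, pH 7.4, with 0.2% BSA. Run at 37°C. Samples taken every 10 min (6–8 points), oleate extracted and counted. IC50 is the inhibitor level giving 50% activity, in triplicate.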

Row | Compound | IC50 [µM]
1 | CCCCCCCCCCCCCCCCOP1(=O)OCCC(C(=O)OC)=C(C)O1 (stereo not given) | 0.06
2 | CCCCCCCCCCCCCCCCOP1(=O)OC(C)=C(C(=O)OC)CCC1(F)F (stereo not given) | > 100
3 | CCCCCCCCCCCCCCCC[C@H]1CC[P@@](=O)(OC)OC(C)=C1C(=O)OC | 10
4 | CCCCCCCCCCCCCCCO[P@]1(=O)OC[C@@H]2COC(=O)C2=C(C)O1 (racemic) | 0.9
5 | CCCCCCCCCCCCCCCO[P@]1(=O)OC[C@H]2COC(=O)C2=C(C)O1 (racemic) | 0.075
6 | CCCCCCCCCCCCCCCO[P@]1(=O)CC[C@@H]2COC(=O)C2=C(C)O1 (racemic) | 0.45
7 | CCCCCCCCCCCCCCCO[P@]1(=O)CC[C@H]2COC(=O)C2=C(C)O1 (racemic) | 0.47
8 | CCCCCCCCCCCCCCCCO[P@]1(=O)CC[C@@H]2COC(=O)C2=C(C)O1 (racemic) | 6.9
9 | CCCCCCCCCCCCCCCCO[P@]1(=O)CC[C@H]2COC(=O)C2=C(C)O1 (racemic) | 0.36
10 | CCCCCCCCCCCCCCCCCC[C@@H]1CC[P@@](=O)(OC)OC(C)=C1C(=O)OC (relative stereo) | > 100
11 | CCCCCCCCCCCCCCCC[C@@H]1CC[P@@](=O)(OC)OC(C)=C1C(=O)OC (relative stereo) | 60
12 | CCCCCCCCCCCC[C@@H]1CC[P@@](=O)(OC)OC(C)=C1C(=O)OC (relative stereo) | 35
13 | CO[P@]1(=O)OC[C@@H]2COC(=O)C2=C(C)O1 (relative stereo) | > 100
14 | CCCCCCCCCCCCCCCCO[P@]1(=O)OC[C@@H]2COC(=O)C2=C(C)O1 (relative stereo) | 0.025
15 | CCCCCCCCCCCCCCCCO[P@]1(=O)OC[C@H]2COC(=O)C2=C(C)O1 (relative stereo) | 0.42
16 | CCCCCCCCCCCC[C@H]1CC[P@@](=O)(OC)OC(C)=C1C(=O)OC (relative stereo) | 13.5
17 | CCCCCCCCCCCCCCCCCC[C@H]1CC[P@@](=O)(OC)OC(C)=C1C(=O)OC (relative stereo) | 27
18 | CO[P@@]1(=O)CC[C@H]2COC(=O)C2=C(C)O1 (relative stereo) | 100
19 | CO[P@]1(=O)OC[C@H]2COC(=O)C2=C(C)O1 (relative stereo) [CYCLOPHOSTIN] | > 100

Biological target: T1, Hormone-sensitive lipase
Assay: Irreversible inhibition of rat hormone sensitive lipase assessed as relative residual activity by kinetic analysis
How it was run: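 Recombinant His-tagged rat HSL, no preincubation, added directly at 37°C to liposomes containing both [3H]triolein and inhibitor, at several inhibitor concentrations. Samples every 3–5 min over 30 min. Released oleic acid extracted and measured by scintillation. Residual activity versus inhibitor concentration and time fitted to an irreversible inactivation scheme (k-2 ≈ 0) to obtain binding and inactivation constants.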

Row | Compound | Ki [µM]
20 | CCCCCCCCCCCCCCCCO[P@]1(=O)OC[C@@H]2COC(=O)C2=C(C)O1 (relative stereo) | 0.04

From ChEMBL document CHEMBL3399930, “Rat hormone sensitive lipase inhibition by cyclipostins and their analogs” (Bioorg Med Chem, 2015)
